Measured values from ChEMBL document CHEMBL4014339, “Discovery of 1,4-Benzodiazepine-2,5-dione (BZD) Derivatives as Dual Nucleotide Binding Oligomerization Domain Containing 1/2 (NOD1/NOD2) Antagonists Sensitizing Paclitaxel (PTX) To Suppress Lewis Lung Carcinoma (LLC) Growth in Vivo” (J Med Chem, 2017).

Biological target: T1, Nucleotide-binding oligomerization domain-containing protein 1 (Homo sapiens) (UniProt Q9Y239)
T1 sequence (whole entry): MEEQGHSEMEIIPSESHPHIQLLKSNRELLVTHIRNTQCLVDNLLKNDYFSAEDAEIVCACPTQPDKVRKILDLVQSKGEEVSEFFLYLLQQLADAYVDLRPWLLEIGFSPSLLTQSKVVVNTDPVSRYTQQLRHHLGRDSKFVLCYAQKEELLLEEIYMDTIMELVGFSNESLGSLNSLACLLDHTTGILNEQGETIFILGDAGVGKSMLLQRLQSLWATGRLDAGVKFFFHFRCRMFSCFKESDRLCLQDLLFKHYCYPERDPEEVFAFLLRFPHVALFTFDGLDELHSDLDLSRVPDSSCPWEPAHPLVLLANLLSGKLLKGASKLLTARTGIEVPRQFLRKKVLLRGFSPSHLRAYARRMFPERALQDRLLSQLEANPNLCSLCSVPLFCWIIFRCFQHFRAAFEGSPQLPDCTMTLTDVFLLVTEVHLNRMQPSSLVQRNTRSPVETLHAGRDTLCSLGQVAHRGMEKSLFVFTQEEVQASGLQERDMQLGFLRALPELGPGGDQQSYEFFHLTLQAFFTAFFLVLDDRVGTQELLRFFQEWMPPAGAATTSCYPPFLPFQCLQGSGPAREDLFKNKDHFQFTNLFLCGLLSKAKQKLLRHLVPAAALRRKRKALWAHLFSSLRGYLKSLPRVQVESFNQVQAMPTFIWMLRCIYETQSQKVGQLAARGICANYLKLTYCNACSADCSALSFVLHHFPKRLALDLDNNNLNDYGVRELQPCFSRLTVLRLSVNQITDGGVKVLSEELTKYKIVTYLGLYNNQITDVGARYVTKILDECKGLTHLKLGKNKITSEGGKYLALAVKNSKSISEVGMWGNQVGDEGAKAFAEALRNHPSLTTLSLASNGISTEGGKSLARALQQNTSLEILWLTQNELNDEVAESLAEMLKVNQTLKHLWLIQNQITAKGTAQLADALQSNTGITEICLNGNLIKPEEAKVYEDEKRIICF
Test: Antagonist activity at human NOD1 expressed in HEK-Blue cells assessed as inhibition of C12-iE-DAP-stimulated cell activation at 10 uM preincubated for 3 hrs followed by C12-iE-DAP addition measured after 20 hrs by SEAP reporter gene assay
Assay type: cell-based
Outline: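 HEK-Blue hNOD1 or hNOD2 cells preincubated with compound 3 h, then stimulated 20 h with C12-iE-DAP 50 ng/mL (NOD1) or MDP 100 ng/mL (NOD2); SEAP in supernatant quantified. Primary screen at 10 μM, hits repeated in triplicate; IC50 from dose-response, mean ± SD (n = 3), only for compounds reaching ≥50% inhibition at the screening concentration.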

SMILES: CCCNC(=O)CC[C@H]1NC(=O)c2cc(Oc3cccc(N(C)C)c3)c(NC(=O)COCc3ccccc3)cc2NC1=O
- inhibition: 86.2%
